Most compounds without a hit are left out; they make up all but 3.1% or so of the library.
miR-122 sensor: inhibitors of miR-122 in Huh7 cells; Huh7 miR-122 Renilla luciferase sensor, 48 h; neutral wells = 0, positive control = 100; activation (reporter increase), % at 12.5 µM; 340,000 compounds, 0.3% hits; AID 602342;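 active = mean replicate activation score at least 90 and every replicate individually at or above 90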;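 note: higher luciferase means less miR-122 activity so hits act as miR-122 inhibitors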
INS-1E GSIS act: GLuc luminescence reporter in INS-1E cells, primary screen for activators of glucose-dependent secretion of insulin; 370,000 compounds, 0.61% hits; activation, % at 16.6 µM; INS-1E GLuc reporter insulin secretion, 2-3 h;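 active = lowest replicate activation of at least 40%, so every replicate reaches that level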;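 note: 0% = median of neutral control wells and 100% = median of IBMX positive control wells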
Env fusion inh: HIV envelope-mediated fusion inhibition. HeLa-JRFL Env/CEM21 cell fusion, luciferase. inhibition, % at 12.3 µM. 360,000 compounds, 1.1% hits. AID 651610;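 active = mean replicate inhibition score of at least 50 and every replicate individually at or above 50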;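 note: 0% = plate neutral controls and 100% = maraviroc near 300 nM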
Ecoli rRNA inh: inhibitors of bacterial rRNA selective over humanized ribosomes; GFP signal change (wild-type ribosome), % (concentration not given with the values); 350,000 compounds, 1.6% hits; E. coli WT GFP vs humanized-ribosome RFP mutants, fluorescence, 24 h; hits give low values; DMSO median 0, no signal -100; AID 720706;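 active = significant combined selectivity score with lowered wild-type GFP, culture density cut under 30%, mutant RFP and density less affected; inactive = any of these conditions unmet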
CFTR F508del cor: CFTR F508del correction in bronchial cells | CFBE cells, YFP halide quenching; stimulated with forskolin plus potentiator P3; % fluorescence drop versus neutral controls | activity (quench increase), % at 7.58 µM | 350,000 compounds, 0.36% hits;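 active = mean added fluorescence quench of at least 8% versus neutral control, with both replicates also reaching 8%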;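 note: cells transiently co-express mutant CFTR-F508del with the halide-sensitive YFP; corrector assay measuring rescue of mutant channel to the surface after 24 h compound exposure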
Cneo AK release: Cryptococcus neoformans lysis via adenylate kinase release; C. neoformans lysis, adenylate kinase release luminescence, 4 h; normalised: neutral wells 0, clomiphene wells 100; lysis activity, % at 15 µM; 360,000 compounds, 0.2% hits;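 active = mean lysis activity across replicates of at least 80%, whatever share of replicates individually reach that level; inactive = mean lysis activity below 80%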
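Test system: log-phase Cryptococcus neoformans yeast cells. Input: 5 × 10^6 yeast cells/mL. Medium: fresh YPD growth medium. Doses: single dose. Incubation: static 4 h at 37 °C with compound, 1 h detection. Measured by: luminescent adenylate kinase detection reagent. Read-out: signal increase indicating cell lysis. Benchmarks: Clomiphene.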
* hit, by the source's call; ! = not active in a repeat; [ ] = dose if it differs, or a comment.

How did O=C(C[C@H]1CC[C@@H]2[C@H](COC[C@@H](O)CN2C(=O)Cc2ccccc2)O1)NC1CCC1 do in these assays?
miR-122 sensor: -4.5[16.7 µM]; INS-1E GSIS act: 4.1; Ecoli rRNA inh: 0.6; CFTR F508del cor: 1.6; Cneo AK release: -2.8

How did C[C@@H]1CN([C@@H](C)CO)C(=O)c2cccc(NS(=O)(=O)c3cn(C)cn3)c2O[C@@H]1CN(C)Cc1ccc(C(F)(F)F)cc1 do in these assays?
miR-122 sensor: 3.5[16.7 µM]; INS-1E GSIS act: 10.8; Env fusion inh: -18.9[16.7 µM]; Ecoli rRNA inh: -0.6; CFTR F508del cor: 1.2; Cneo AK release: 0.2

Results for O=C(CSc1ccccc1)Nc1ccccc1N1CCOCC1 ?
miR-122 sensor: -17.6; INS-1E GSIS act: 14.4; Cneo AK release: -0.1

How did N#Cc1ccc(-c2ccc(C3[C@@H]4CN(C(=O)C5CCC5)C[C@H]3N4)cc2)cc1 (stereo not given in full) do in these assays?
INS-1E GSIS act: -6.3; Ecoli rRNA inh: 5.7; CFTR F508del cor: 10.4*!

Results for CCOc1ccc(NS(=O)(=O)c2ccc(C(=O)N3CCN(c4ncccn4)CC3)cc2)cc1 ?
miR-122 sensor: 0.8; INS-1E GSIS act: -23.5; Env fusion inh: 5.1; Ecoli rRNA inh: -22.6*; CFTR F508del cor: -0.7

How did CN1C(=O)c2cc(NC(=O)C3CCCC3)ccc2OC[C@@H]2O[C@H](CC(=O)NCc3ccccc3F)CC[C@@H]21 do in these assays?
INS-1E GSIS act: -23.1; Ecoli rRNA inh: -4.5; CFTR F508del cor: 0.4

How did O=C(CCCN1CCOCC1)c1ccc2c(c1)OCCO2 do in these assays?
miR-122 sensor: 0.8; Cneo AK release: -1.0

Results for COc1cc(-c2nc(-c3cccc(C)c3)no2)cc(OC)c1OC ?
miR-122 sensor: -4.3; INS-1E GSIS act: -23.5; Env fusion inh: -11.4; Cneo AK release: -1.1

How did CSc1cccc(NC(=S)N(CCCN2CCC(C)CC2)Cc2cccs2)c1 do in these assays?
miR-122 sensor: 14.2; INS-1E GSIS act: -3.1; Env fusion inh: 17.7; Ecoli rRNA inh: -19.0*; CFTR F508del cor: 0.5; Cneo AK release: 1.2

What do the screens show for `CCOC(=O)c1sc(/N=C/N(C)C)c(C(=O)OCC)c1C`?
INS-1E GSIS act: 36.8; Env fusion inh: -7.4; Cneo AK release: -0.4

What do the screens show for `COc1ccc(S(=O)(=O)Nc2ccccc2OC)cc1C`?
miR-122 sensor: 18.1; Env fusion inh: 2.8; Cneo AK release: -1.0

Source: PubChem BioAssay (Broad Institute)
